The values that follow come from publication PMC5497803 (Cancer Science, 2017).

What is called IC50 is the concentration at which inhibition is half-maximal.

The conditions of data set [1]: previous study ref 38; cited from earlier work.
Data set [2] has as its target T1, p110β (Homo sapiens, UniProt P42338). The experiment in a line: biochemical.
For data set [3], the system named is phosphorylation of AKT and ERK in AML cells. Put plainly: Constitutive PI3K/AKT and ERK signaling in AML cells. It counts as cell-based, human. The following applies: Kasumi‐1 and EOL‐1 cells, 1 μM, 3 h. The procedure, abridged:
(§1)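 Cells in RPMI-1640/10% FBS treated with 1 μM test compound for 3 h, with no added stimulus. Whole-cell lysates separated by SDS-PAGE and transferred to PVDF. Probed for phospho-AKT (S473, T308), phospho-ERK1/2, phospho-S6 and phospho-P70S6K; ECL detection.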

Data set [4] can be described thus: Pharmacokinetic study in MV4. The settings on record: single oral dose 60 mg/kg, MV4;11 tumor‐bearing mice. It counts as in vivo. The essentials: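 MV4;11 tumour-bearing nude mice given a single oral 60 mg/kg dose or vehicle. Plasma and tumours collected at times from 0.5 to 24 h. Drug levels in plasma and tissue measured by HPLC/tandem MS; tumour extracts western blotted for phospho-AKT and phospho-ERK.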

For data set [5], the system named is peripheral blood mononuclear cells. Put plainly: Cytotoxicity against peripheral blood mononuclear cells. The settings on record: 10 μM; data not shown. It counts as cell-based.
In data set [6] the target is T2, p110δ (Homo sapiens, UniProt O00329). The experiment in a line: PI3K ELISA kinase assay, recombinant class I PI3K. It counts as biochemical. In general terms: In an ELISA, binding on a coated surface is turned into a signal by an enzyme label.
Data set [7] has as its system MV4;11 cells. Put plainly: Cell proliferation MTT assay. It counts as cell-based. The settings on record: Homo sapiens, MV4-11, 72 h, read-out: IC50 value, MV4;11. The essentials: (§2)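 Cells kept in RPMI-1640 with 10% FBS at 37°C, 5% CO2. In 96-well plates, cells exposed in triplicate to a range of test compound concentrations for 72 h at 37°C. Viability read by MTT conversion to coloured product. IC50 by curve fitting; mean ± SEM of three independent experiments.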

Data set [8] has as its target T3, p110α (Homo sapiens, UniProt P42336). The experiment in a line: PI3K isoform-specific cell-based assay, SK‐BR‐3 cells. The settings on record: 3 h. The procedure, abridged:
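SK-BR-3 cells exposed to test compound for 3 h. Cell lysates western blotted with phospho-specific antibodies for AKT phosphorylation.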

Data set [9] deals with T3, p110α. The experiment in a line: biochemical.
The subject of the next data set is RS4;11 xenografts. Put plainly: RS4. It counts as in vivo, nude mice. The procedure, abridged: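 Female Balb/cA nude mice, 5–6 weeks old, inoculated subcutaneously with 5–9 × 10^6 MV4;11 or RS4;11 cells and randomised at 100–300 mm3. Dosed orally with 30 or 60 mg/kg daily for 21 days, or vehicle (vehicle n = 12, treated n = 6). Tumour volume taken as (length × width²)/2; body weight and toxicity signs recorded. Tumours collected 3 h after last dose for western blot.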

For data set [10], the system named is panel of other protein kinases. The experiment in a line: SelectScreen kinase profiling, whole panel. It counts as biochemical. The settings on record: 1000 nM.
In a further data set the target is p110γ (Mus musculus, UniProt Q9JHG7). Put plainly: PI3K isoform-specific cell-based assay, C5a-stimulated RAW264.7 cells. The settings on record: C5a 50 ng/mL, 3 h drug; compared with Raji cells.
The test system of data set [11] is MV4;11 cells. The experiment in a line: Cell cycle analysis by flow cytometry. It counts as cell-based, human. The settings on record: MV4;11, 24 h, 1 μM; control 63.3%. A general note: In flow cytometry, cells or beads pass a laser one at a time.
For data set [12], the target named is T2, p110δ. The experiment in a line: PI3K isoform-specific cell-based assay, anti‐IgM–stimulated Raji cells. The following applies: anti‐IgM 1 μg/mL 10 min, then 3 h drug.
The subject of another data set is MV4;11 xenografts. The experiment in a line: MV4. It counts as in vivo, nude mice.
Data set [13] addresses T1, p110β. Put plainly: PI3K isoform-specific cell-based assay, LPA-stimulated PC‐3 cells. The following applies: LPA 10 μM, 3 h drug; compared with Raji cells. The essentials:
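PC-3 cells stimulated with LPA (10 μM) for 10 min, then exposed to test compound for a further 3 h. Cell lysates western blotted for AKT phosphorylation.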

For data set [14], the system named is phosphorylation of AKT or ERK in MM.1R cells. The experiment in a line: Constitutive PI3K/AKT and ERK signaling in MM.1R cells. It counts as cell-based. The following applies: low expression of p110δ; 1 μM, 3 h. The essentials:
as §1

Data set [15] relates to p110δ‐negative MM.1R cell line. The experiment in a line: Cell proliferation MTT assay. The settings on record: 72 h. It counts as cell-based. The procedure, abridged: as §2
The subject of data set [16] is MV4;11 cells. Put plainly: Apoptosis, Annexin V staining and cleaved caspases/PARP. It counts as cell-based, human. The settings on record: MV4;11 (and RS4;11), 48 h. The procedure, abridged:
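MV4;11 and RS4;11 cells exposed to test compound at several concentrations for 48 h. Whole-cell lysates were resolved by SDS-PAGE, blotted onto PVDF and probed for PARP and caspase-3, -8 and -9 cleavage, with ECL detection.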

T2 sequence (O00329 whole entry, species assumed): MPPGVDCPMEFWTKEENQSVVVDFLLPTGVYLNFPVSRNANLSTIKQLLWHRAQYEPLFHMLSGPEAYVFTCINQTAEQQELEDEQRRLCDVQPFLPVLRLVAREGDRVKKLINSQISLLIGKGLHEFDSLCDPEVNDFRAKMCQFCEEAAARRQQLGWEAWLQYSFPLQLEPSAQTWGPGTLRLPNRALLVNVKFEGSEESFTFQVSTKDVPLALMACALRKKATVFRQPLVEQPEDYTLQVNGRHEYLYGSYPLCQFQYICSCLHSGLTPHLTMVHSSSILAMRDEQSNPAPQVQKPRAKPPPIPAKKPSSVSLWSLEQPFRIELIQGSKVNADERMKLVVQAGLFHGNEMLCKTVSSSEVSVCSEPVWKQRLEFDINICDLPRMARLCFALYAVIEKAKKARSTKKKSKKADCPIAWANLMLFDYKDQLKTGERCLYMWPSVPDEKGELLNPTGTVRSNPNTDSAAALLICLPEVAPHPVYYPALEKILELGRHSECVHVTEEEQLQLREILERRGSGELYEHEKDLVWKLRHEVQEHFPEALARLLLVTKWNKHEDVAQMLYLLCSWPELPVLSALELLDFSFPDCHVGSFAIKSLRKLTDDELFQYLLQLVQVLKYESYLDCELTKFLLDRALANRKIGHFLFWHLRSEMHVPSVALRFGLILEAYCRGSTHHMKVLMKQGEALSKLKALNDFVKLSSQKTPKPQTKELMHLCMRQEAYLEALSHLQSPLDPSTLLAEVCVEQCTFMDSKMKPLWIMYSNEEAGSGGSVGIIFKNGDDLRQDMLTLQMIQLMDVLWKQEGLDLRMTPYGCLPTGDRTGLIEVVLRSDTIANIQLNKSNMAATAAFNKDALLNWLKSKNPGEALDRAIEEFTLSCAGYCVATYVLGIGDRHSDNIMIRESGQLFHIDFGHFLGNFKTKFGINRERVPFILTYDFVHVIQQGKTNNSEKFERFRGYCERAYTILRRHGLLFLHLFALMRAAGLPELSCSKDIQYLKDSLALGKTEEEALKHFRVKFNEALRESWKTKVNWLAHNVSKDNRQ
T2 sequence (P27986 whole entry partner, species assumed): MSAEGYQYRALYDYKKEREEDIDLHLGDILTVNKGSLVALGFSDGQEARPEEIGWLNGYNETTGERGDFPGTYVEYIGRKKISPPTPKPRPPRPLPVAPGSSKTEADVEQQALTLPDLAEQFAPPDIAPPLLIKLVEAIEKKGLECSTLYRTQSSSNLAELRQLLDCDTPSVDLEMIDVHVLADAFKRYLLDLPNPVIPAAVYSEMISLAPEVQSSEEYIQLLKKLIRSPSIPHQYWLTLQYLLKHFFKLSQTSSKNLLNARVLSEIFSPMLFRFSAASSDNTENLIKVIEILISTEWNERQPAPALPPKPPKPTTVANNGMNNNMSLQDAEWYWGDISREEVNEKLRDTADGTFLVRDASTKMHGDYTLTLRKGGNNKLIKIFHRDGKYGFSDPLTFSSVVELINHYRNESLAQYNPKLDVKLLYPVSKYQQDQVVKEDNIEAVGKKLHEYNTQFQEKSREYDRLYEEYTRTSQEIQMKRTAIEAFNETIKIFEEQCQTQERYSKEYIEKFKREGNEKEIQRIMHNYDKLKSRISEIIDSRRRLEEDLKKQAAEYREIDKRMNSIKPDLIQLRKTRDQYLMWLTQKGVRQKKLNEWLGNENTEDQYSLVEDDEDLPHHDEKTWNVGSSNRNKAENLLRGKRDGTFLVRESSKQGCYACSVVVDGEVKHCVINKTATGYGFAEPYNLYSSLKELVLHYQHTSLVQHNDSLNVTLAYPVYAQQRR
T1 sequence (P42338 whole entry, species assumed): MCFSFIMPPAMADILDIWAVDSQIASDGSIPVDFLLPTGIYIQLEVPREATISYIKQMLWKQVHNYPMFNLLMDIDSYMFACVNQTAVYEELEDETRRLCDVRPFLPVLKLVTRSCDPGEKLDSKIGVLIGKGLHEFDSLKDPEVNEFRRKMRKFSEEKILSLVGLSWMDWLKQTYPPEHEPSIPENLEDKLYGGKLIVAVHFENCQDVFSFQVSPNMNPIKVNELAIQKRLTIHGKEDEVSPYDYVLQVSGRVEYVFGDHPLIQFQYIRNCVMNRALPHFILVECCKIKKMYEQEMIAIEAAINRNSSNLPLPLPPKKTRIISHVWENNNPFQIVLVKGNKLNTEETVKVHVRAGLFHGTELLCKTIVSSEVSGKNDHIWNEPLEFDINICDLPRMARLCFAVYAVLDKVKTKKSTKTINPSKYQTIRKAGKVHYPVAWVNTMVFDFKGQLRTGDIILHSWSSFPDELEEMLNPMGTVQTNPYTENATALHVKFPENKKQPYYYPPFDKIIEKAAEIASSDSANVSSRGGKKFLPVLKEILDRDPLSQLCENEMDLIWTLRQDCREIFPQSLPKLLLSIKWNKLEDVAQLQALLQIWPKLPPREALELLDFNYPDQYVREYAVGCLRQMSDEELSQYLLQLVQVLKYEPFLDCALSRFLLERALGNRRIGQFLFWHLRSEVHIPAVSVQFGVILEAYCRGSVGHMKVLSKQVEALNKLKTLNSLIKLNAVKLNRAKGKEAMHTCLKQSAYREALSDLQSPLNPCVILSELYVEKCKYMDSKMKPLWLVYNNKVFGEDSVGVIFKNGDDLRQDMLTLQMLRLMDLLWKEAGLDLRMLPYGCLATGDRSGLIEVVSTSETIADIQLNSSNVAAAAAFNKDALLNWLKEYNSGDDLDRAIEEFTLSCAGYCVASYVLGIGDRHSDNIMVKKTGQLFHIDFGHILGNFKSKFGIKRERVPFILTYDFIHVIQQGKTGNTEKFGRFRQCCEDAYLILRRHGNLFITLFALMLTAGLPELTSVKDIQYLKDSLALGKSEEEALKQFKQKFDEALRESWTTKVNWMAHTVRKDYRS
T1 sequence (P27986 whole entry partner, species assumed): as the sequence (P27986 whole entry partner, species assumed) above
T3 sequence (P42336 whole entry, species assumed, canonical isoform): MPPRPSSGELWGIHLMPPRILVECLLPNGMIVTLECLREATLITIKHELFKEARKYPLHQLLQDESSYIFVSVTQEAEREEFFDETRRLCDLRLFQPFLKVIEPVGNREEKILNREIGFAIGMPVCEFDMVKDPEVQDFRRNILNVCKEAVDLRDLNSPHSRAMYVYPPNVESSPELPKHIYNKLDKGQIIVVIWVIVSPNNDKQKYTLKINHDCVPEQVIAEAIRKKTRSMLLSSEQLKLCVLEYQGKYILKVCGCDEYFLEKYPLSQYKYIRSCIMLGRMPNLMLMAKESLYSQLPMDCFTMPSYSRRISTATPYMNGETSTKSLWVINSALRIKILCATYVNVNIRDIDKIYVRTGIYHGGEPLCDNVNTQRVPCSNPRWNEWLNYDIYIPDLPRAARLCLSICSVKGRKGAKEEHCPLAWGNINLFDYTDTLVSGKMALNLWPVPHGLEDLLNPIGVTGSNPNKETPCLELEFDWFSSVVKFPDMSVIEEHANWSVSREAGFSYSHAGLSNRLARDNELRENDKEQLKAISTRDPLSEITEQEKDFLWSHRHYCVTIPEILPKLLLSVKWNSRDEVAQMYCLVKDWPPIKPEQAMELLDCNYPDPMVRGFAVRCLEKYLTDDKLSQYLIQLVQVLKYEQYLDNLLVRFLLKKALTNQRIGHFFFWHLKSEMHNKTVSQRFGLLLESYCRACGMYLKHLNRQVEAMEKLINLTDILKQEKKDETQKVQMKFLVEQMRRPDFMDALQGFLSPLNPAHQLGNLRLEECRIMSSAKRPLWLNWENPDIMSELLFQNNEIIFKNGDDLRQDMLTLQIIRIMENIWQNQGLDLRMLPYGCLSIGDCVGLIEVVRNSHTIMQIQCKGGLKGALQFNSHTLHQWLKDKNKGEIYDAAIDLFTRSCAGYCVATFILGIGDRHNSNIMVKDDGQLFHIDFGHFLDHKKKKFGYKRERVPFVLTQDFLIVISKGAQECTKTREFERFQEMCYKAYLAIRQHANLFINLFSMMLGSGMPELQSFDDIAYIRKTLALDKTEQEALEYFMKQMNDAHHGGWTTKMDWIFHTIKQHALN
T3 sequence (P27986 whole entry partner, species assumed, canonical isoform): as the sequence (P27986 whole entry partner, species assumed) above
p110γ, sequence (Q9JHG7 whole entry, canonical isoform): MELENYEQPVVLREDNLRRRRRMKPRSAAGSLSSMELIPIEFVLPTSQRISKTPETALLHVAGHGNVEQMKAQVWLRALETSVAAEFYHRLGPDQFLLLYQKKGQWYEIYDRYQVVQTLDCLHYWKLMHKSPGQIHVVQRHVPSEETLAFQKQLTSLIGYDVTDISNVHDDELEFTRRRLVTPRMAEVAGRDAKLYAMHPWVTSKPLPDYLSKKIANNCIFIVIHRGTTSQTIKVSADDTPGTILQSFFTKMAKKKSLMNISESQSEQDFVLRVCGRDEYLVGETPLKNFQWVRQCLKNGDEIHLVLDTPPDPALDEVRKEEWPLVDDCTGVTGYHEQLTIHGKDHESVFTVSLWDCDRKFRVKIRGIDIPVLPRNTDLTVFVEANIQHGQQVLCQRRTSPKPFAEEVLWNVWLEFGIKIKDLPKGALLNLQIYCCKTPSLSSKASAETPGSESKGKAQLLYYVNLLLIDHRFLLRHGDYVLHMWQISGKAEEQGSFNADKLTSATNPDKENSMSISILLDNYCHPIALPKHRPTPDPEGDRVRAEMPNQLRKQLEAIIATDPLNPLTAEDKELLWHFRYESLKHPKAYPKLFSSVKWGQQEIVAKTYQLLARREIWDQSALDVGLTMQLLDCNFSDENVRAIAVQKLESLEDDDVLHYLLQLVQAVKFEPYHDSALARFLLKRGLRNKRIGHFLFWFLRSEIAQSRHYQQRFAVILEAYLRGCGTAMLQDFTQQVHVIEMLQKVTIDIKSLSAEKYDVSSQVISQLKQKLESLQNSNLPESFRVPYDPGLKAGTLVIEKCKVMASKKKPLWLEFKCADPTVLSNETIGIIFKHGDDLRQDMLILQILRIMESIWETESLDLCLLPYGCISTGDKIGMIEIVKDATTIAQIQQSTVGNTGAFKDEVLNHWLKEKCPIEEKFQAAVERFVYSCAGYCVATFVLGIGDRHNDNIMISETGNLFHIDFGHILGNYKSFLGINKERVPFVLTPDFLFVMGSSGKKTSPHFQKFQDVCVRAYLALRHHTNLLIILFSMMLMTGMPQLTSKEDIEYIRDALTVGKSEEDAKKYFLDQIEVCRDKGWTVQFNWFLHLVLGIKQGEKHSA

As for `c1cnc2ccc(Nc3nc(NC4CC4)c4nc[nH]c4n3)cc2c1` [Puquitinib], in data set [1], the Hyperglycemia result is given as “no puquitinib‐related hyperglycemia”. The IC50 against p110β [2] turned out to be 959 ± 367 nM; on p110δ [6], 3.3 ± 0.6 nM; with MV4;11 cells [7], 100 nM; against p110α [9], 993 ± 320 nM. Moreover, the “Phosphorylation of AKT and ERK in p110δ‐positive AML cells” value in [3] is “significantly inhibited”. For the same molecule, the “Appearance in plasma and tumor tissue” value in data set [4] is on record as “appeared rapidly”. In addition, the “Cytotoxicity against peripheral blood mononuclear cells” value in [5] was “no cytotoxicity”. Besides, the “p110α/AKT phosphorylation in SK‐BR‐3 cells” value at p110α [8] was “No obvious inhibitory activity”. The Tumor growth inhibition in the data set with RS4;11 xenografts (30 mg/kg oral daily for 21 days) was found to be 50%; with RS4;11 xenografts (60 mg/kg oral daily for 21 days) it was 69%; with MV4;11 xenografts (MV4;11 xenografts, 30 mg/kg oral daily for 21 days, final treatment day), 72%; in the data set on MV4;11 xenografts (MV4;11 xenografts, 60 mg/kg oral daily for 21 days, final treatment day), 103%. Also, the “Inhibitory activity against a panel of other protein kinases” value in [10] was “little or no inhibitory activity”. In addition, the “C5a‐stimulated phosphorylation of AKT in RAW 264.7 cells” value on p110γ is listed as “much weaker”. Besides, in the data set with MV4;11 cells [11], the G1 phase cells came out at 83.0%. Moreover, the “Phosphorylation of AKT, S6 and ERK in anti‐IgM–stimulated Raji cells” value on p110δ [12] is “concentration‐dependent decrease”. Further, in the data set with MV4;11 xenografts (MV4;11 and RS4;11 tumor models, 3 h after last dose), the “Levels of pAKT and pERK in tumor tissues” value was “significantly decreased”. In addition, the “Tolerability (body weight loss, signs of toxicity)” value in the data set on MV4;11 xenografts (MV4;11 and RS4;11 xenograft studies, all groups) is on record as “well tolerated”. Besides, the “Phosphorylation of AKT and ERK in tumor tissue after a single dose” value in the data set with MV4;11 xenografts (MV4;11 xenograft, single oral 60 mg/kg, 0.5 to 24 h) was “inhibited in a time‐dependent manner”. In the data set with MV4;11 xenografts (MV4;11 xenografts, 60 mg/kg oral daily), the Complete tumor regression result was “three of six”. Moreover, the “Antitumor efficacy of combination versus single agents” value in the data set with MV4;11 xenografts (MV4;11 xenografts, 30 mg/kg puquitinib combined with 2 mg/kg daunorubicin, P < 0.01) is “significantly superior”. Further, the Tolerability of combination result with MV4;11 xenografts (MV4;11 xenografts, puquitinib with daunorubicin or cytarabine) is on record as “generally well tolerated”. For the same molecule, at p110β [13], the “LPA‐stimulated phosphorylation of AKT in PC‐3 cells” value was “much weaker”. Besides, the “Phosphorylation of AKT or ERK in MM.1R cells” value in [14] is “did not affect”. Also, in data set [15], the “Cytotoxicity in p110δ‐negative MM.1R cell line” value was “minimal cytotoxicity”. The Apoptosis induction entry in the data set with MV4;11 cells [16] is “increased in a dose‐dependent manner”.

Take `CC[C@H](Nc1ncnc2[nH]cnc12)c1nc2cccc(F)c2c(=O)n1-c1ccccc1` [CAL‐101, Idelalisib, reference compound]: in data set [3], the “Phosphorylation of AKT and ERK in p110δ‐positive AML cells” value is listed as “preferentially inhibited phosphorylation of AKT relative to ERK”. The IC50 with MV4;11 cells [7] was found to be 2400 nM. This molecule yielded a G1 phase cells in the data set on MV4;11 cells [11] of 70.7%. Further, the “Phosphorylation of AKT, S6 and ERK in anti‐IgM–stimulated Raji cells” value at p110δ [12] is listed as “concentration‐dependent decrease”. The Tumor growth inhibition amounted to 50% in the data set on MV4;11 xenografts (MV4;11 xenografts, 90 mg/kg oral daily) and 61% in the data set on MV4;11 xenografts (MV4;11 xenografts, 180 mg/kg oral daily). Moreover, the Apoptosis induction result in the data set on MV4;11 cells [16] was “weaker induction of apoptosis”.
